Screens (PubChem BioAssay)
Cdc25B block: human M-phase inducer phosphatase 2 inhibition | P30305 | recombinant Cdc25B, OMFP fluorescence Ex485/Em525 | inhibition, %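 (compounds tested at 10 µM final in the well)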 | 65,000 tested, 0.1% active; in the data active = inhibition above about 50%
Ecoli WT expand: growth inhibitors of E. coli BW25113 wild type; OD600 absorbance; growth inhibition, % at 100 µM; AID 710; 98,000 tested, 0.15% active;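 active = growth inhibition above about 50% at one test dose, limit read from the data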;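 also: growth measured after 20 h incubation at 37 °C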
MMP-13 inhibitor: inhibitors of human MMP13; P45452; MMP-13 fTHP FRET cleavage, Mca fluorescence; inhibition, % at 4 µM; 65,000 tested, 0.07% active;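 active = inhibition above the mean of compound-free control plate wells plus 3 SD, cut at about 14% in these data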;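 also: 0% = DMSO wells and 100% = wells with reference MMP-13 inhibitor after basal subtraction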
HePTP inh: human HePTP phosphatase inhibition; P35236; recombinant HePTP phosphatase activity, OD absorbance; inhibition, % at 20 µM; 110,000 tested, 0.64% active; in the data active = inhibition above about 50%; inconclusive = no clear call, values can overlap the other calls;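 also: plate controls were vehicle for no effect and reference inhibitor for full effect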
DUSP1 inh: blocks human MKP-1 phosphatase activity; 65,000 tested, 0.15% active; P28562; recombinant MKP-1, OMFP hydrolysis fluorescence; inhibition, %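 (compounds tested at a single concentration somewhere between 10 and 100 µM)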;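 active = inhibition above about 50%, limit read from the data; inconclusive = inhibition over screen mean plus 3 SD, below that limit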;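 also: 0% = DMSO max control wells and 100% = wells with enzyme stopped by NaOH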
Target sequence (P28562 whole entry, looked up): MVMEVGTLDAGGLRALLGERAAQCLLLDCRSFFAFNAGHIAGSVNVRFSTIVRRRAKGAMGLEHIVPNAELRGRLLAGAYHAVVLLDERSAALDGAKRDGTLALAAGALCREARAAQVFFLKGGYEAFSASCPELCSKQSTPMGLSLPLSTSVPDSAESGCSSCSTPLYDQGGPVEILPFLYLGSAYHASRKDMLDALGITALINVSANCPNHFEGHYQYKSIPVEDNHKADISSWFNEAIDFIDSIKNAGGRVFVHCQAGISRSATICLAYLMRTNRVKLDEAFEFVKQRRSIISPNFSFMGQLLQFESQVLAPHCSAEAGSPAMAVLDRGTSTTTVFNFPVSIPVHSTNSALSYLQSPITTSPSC
Ecoli tolC: E. coli tolC mutant growth inhibition. growth inhibition, % at 10 µM (by protocol). AID 573. E. coli BW25113 tolC mutant growth, OD615. 65,000 tested, 2.2% active;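 active = growth inhibition at or above a cutoff equal to the mean over every tested compound plus 3 SD, cut at about 60% in these data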;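 also: growth measured after 20 h incubation at 37 °C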
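Material: E. coli BW25113 ΔtolC::kan, tolC deletion mutant strain. Measure: percent growth inhibition. Schedule: 37 °C, 20 h exposure. Doses: single-point testing at 10 µM. Signal: A615 absorbance measurement. Buffer or medium: kanamycin-containing LB broth (50 µg/mL).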
An asterisk follows results filed as active. The sample as a whole holds a higher share of hits than the screen did.

For Cn1c(=O)n(C/C=C/c2ccccc2)c(=O)c2c1nc1n2CCCN1Cc1ccccc1 the results were Cdc25B block 4.8, Ecoli WT expand -8.0, MMP-13 inhibitor -0.8, HePTP inh 6.2, DUSP1 inh 22.1 and Ecoli tolC 23.5.
CSCSC1=C(C#N)C(c2ccccc2Cl)C(C(C)=O)=C(C)N1 (centres undefined) was read as Cdc25B block -15.3, Ecoli WT expand -11.0, MMP-13 inhibitor 0.9, HePTP inh 9.2, DUSP1 inh 10.6 and Ecoli tolC 63.4*.
Screening Cc1cccc(NC(=O)CCC(=O)N/N=C/c2cccs2)c1 returned HePTP inh -7.3.
For c1coc(CNc2nc(N3CCCCC3)nc3ccccc23)c1 the results were Cdc25B block -3.4, Ecoli WT expand 31.0, MMP-13 inhibitor -40.7, HePTP inh 7.7, DUSP1 inh -15.3 and Ecoli tolC 71.0*.
`COc1ccc(-c2n[nH]c(=S)n2N)cc1OC` gave HePTP inh 10.7.
For Cc1cccc(-c2noc(CN(C(=O)c3ccc(Br)o3)C(C)C)n2)c1 the results were Cdc25B block -9.5, Ecoli WT expand -11.0, MMP-13 inhibitor 5.1, HePTP inh 0.5, DUSP1 inh 7.7 and Ecoli tolC 62.7*.
For CC(C)C(C(=O)Nc1ccc(F)cc1)N1C(=O)c2ccccc2C1=O (centres undefined) the results were HePTP inh -3.6.
For CCOC(=O)NC(Nc1cccc(F)c1)(C(F)(F)F)C(F)(F)F the results were HePTP inh -0.8.
Screening Cc1cc(C)c(O)c(-c2cc(C(=O)NCc3ccccc3)[nH]n2)c1 returned Ecoli WT expand -2.0.
For COc1cc(NC(=O)COc2cc(C)ccc2C(C)(C)C)c(OC)cc1Cl the results were HePTP inh -5.2.
For Cc1ccc(-c2csc(NC(=O)c3ccc([N+](=O)[O-])c(C)c3)n2)cc1 the results were HePTP inh -4.9.
For COC(=O)c1c(C)oc2ccc(OC(=O)c3ccc(Cl)cc3)cc12 the results were HePTP inh 8.2.
For c1csc(-c2nc3nc4ccccc4nc3n2Cc2ccc3c(c2)OCO3)c1 the results were Cdc25B block 5.9, Ecoli WT expand -4.0, MMP-13 inhibitor -27.4, HePTP inh 4.9, DUSP1 inh 4.6 and Ecoli tolC 65.7*.
COc1ccc(CCNc2oc(COc3ccccc3)nc2C#N)cc1 was read as Cdc25B block 10.9, Ecoli WT expand -11.0, MMP-13 inhibitor -2.0, HePTP inh 4.3, DUSP1 inh 19.9 and Ecoli tolC 9.8.
Cc1ccc(C)n1-c1ccc(C(=O)O)c(O)c1 was read as HePTP inh 103.1*.
Screening CCOc1ccc(C(=O)N2CCN(c3cccc(C)c3C)CC2)cc1 returned Cdc25B block -13.3, Ecoli WT expand 4.0, MMP-13 inhibitor 3.2, HePTP inh -8.9, DUSP1 inh 2.8 and Ecoli tolC 81.5*.
COc1ccccc1N1CCN(C(=O)COc2ccc(C)cc2C)CC1 was read as HePTP inh 6.8.
Screening CN1/C(=C\C(=O)c2cccs2)Sc2ccccc21 returned Cdc25B block -9.0, Ecoli WT expand 3.0, MMP-13 inhibitor -2.0, HePTP inh 5.0, DUSP1 inh 1.1 and Ecoli tolC 68.2*.
For c1ccc(Cn2nnc3c(N4CCN(Cc5ccc6c(c5)OCO6)CC4)ncnc32)cc1 the results were Cdc25B block -0.6, Ecoli WT expand -24.0, MMP-13 inhibitor 0.2, HePTP inh 2.6, DUSP1 inh 27.3 and Ecoli tolC 60.7*.
`Cc1cc(C)cc(N2C(=O)NC(=O)/C(=C\c3ccc([N+](=O)[O-])o3)C2=O)c1` gave HePTP inh 83.5*.
`C=CCNC(=S)N1CCN(c2ncc3c(=O)c(C(=O)O)cn(CC)c3n2)CC1` gave Ecoli WT expand 100.0*.
`Cn1c(C(=O)N2CCc3ccccc3C2)cc2oc3ccccc3c21` gave Cdc25B block -5.3, Ecoli WT expand -22.0, MMP-13 inhibitor -2.7, HePTP inh -5.4, DUSP1 inh 9.2 and Ecoli tolC 68.8*.
Screening O=C1CSC(c2cn(-c3ccccc3)nc2-c2ccc(Cl)cc2)N1Cc1ccccc1 (centres undefined) returned HePTP inh -13.1.
CC(C)N(Cc1nc(-c2ccc(Cl)cc2)no1)C(=O)CCC1CCCC1 was read as Cdc25B block -5.1, Ecoli WT expand 4.0, MMP-13 inhibitor -2.5, HePTP inh -0.9, DUSP1 inh 12.5 and Ecoli tolC 71.9*.
Cc1ccc(C)n1-c1cc(C(=O)O)cc(C(=O)O)c1 was read as HePTP inh 100.6*.
Screening CCOc1ccccc1N1CCN(C(=O)c2cccc(F)c2)CC1 returned HePTP inh 102.7*.
Screening COc1ccc(NC(=O)c2cc(-c3cc(C)cc(C)c3O)n[nH]2)cc1Cl returned Cdc25B block 2.4, Ecoli WT expand -1.0, MMP-13 inhibitor -1.2, HePTP inh -0.7, DUSP1 inh -3.4 and Ecoli tolC 96.0*.
CCOC(=O)CCP(=O)(CC)CC was read as HePTP inh 9.4.
O=c1c2ccccc2nc(SCc2cn3ccsc3n2)n1-c1ccccc1F was read as Cdc25B block 1.7, Ecoli WT expand -12.0, MMP-13 inhibitor 5.1, HePTP inh 1.4, DUSP1 inh 8.3 and Ecoli tolC 65.2*.
Screening CCOc1ccc(C(=O)C2CCN(CC(=O)Nc3ccccc3N3CCOCC3)CC2)cc1 returned Cdc25B block -26.5, Ecoli WT expand -9.0, MMP-13 inhibitor 3.4, HePTP inh 10.9, DUSP1 inh 10.1 and Ecoli tolC 76.4*.
For O=c1/c(=C\c2ccccc2C(F)(F)F)sc2nc3ccccc3n12 the results were HePTP inh 0.1.
CC(=O)Nc1cc2c(C)cc(=O)oc2cc1C was read as HePTP inh -25.7.
